These results are taken from ChEMBL document CHEMBL4610110, “Targeting mPGES-1 by a Combinatorial Approach: Identification of the Aminobenzothiazole Scaffold to Suppress PGE2 Levels” (ACS Med Chem Lett, 2020).

Test [1] addresses T1, Prostaglandin E synthase (Homo sapiens) (UniProt O14684).
T1 sequence (whole entry): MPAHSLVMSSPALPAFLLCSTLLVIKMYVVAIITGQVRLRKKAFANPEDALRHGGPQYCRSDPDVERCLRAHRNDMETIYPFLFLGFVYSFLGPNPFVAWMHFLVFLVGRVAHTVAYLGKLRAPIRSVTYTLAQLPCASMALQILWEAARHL
As to the kind of experiment: Inhibition of mPGES1 in human A549 cells assessed as reduction in IL-1beta induced PGE2 release by measuring residual activity at 10 uM using PGH2 as substrate preincubated for 15 mins followed by substrate addition and measured after 1 min by RP-UV-HPLC analysis relative to control. In kind it is cell-based. In short, it runs like this: (§1)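 The enzyme source was microsomes from IL-1β-stimulated A549 cells in a cell-free assay. The read-out was enzymatic conversion of PGH2 (20 μM) to PGE2.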

Test [2] concerns the target T2, Prostaglandin E synthase (Homo sapiens, UniProt O14684).
T2 sequence (O14684 whole entry): T1 sequence (whole entry)
Nature of the test: Inhibition of mPGES1 in human A549 cells assessed as reduction in IL-1beta induced PGE2 release using PGH2 as substrate preincubated for 15 mins followed by substrate addition and measured after 1 min by RP-UV-HPLC analysis. The class given is cell-based. The method, boiled down:
as §1

Test [3] deals with A549. Nature of the test: Induction of programmed cell death in human A549 cells assessed as accumulation at subG0/G1 phase at 20 to 30 uM incubated for 72 hrs by propidium iodide staining based flow cytometric analysis relative to control. The class given is functional. In short, it runs like this:
(§2)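 A549 human lung epithelial cancer cells were exposed to compound at several concentrations for 48 or 72 h. DNA was then stained with propidium iodide, and the percentage of cells in each cycle phase was measured by flow cytometry. The hypodiploid subG0/G1 fraction was read as cell death. Values are mean ± SEM of two independent experiments, each run in triplicate.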

For test [4], the system named is A549. As to the kind of experiment: Antiproliferative activity against human A549 cells assessed as inhibition of cell viability incubated for 72 hrs by MTT assay. In kind it is functional, cell-based. As to conditions: A549, 72 h. The method, boiled down:
(§3)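 A549 cells were exposed to test compounds in an MTT viability assay (5–100 μM for the 48 h and 72 h exposures). IC50 is the mean ± S.D. of single determinations from three independent experiments.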
For orientation: Tetrazolium assays rely on reduction of a dye to a coloured formazan, in cell work by metabolically active cells.

Test [5] concerns A549. As to the kind of experiment: Antiproliferative activity against human A549 cells assessed as inhibition of cell viability incubated for 24 hrs by MTT assay. In kind it is functional, cell-based. The following applies: A549, 24 h. In short, it runs like this: as §3
Test [6] deals with A549. Nature of the test: Induction of programmed cell death in human A549 cells assessed as accumulation at subG0/G1 phase at 20 to 30 uM incubated for 48 hrs by propidium iodide staining based flow cytometric analysis relative to control. In kind it is functional. In short, it runs like this:
as §2
For orientation: In flow cytometry, cells or beads pass a laser one at a time.

Test [7] has as its target T1, Prostaglandin E synthase (Homo sapiens). Nature of the test: Inhibition of mPGES1 in human A549 cells assessed as reduction in IL-1beta induced PGE2 release incubated for 24 hrs by ELISA. The class given is cell-based. The method, boiled down:
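A549 cells were incubated for 24 h at 5 or 10 μM in medium with 1% FBS and 10 ng/mL IL-1β. PGE2 released into the medium was quantified by ELISA against DMSO vehicle-treated cells. Values are mean ± SEM (pg/mL) of two independent experiments.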
For orientation: In an ELISA, binding on a coated surface is turned into a signal by an enzyme label.

In test [8] the test system is A549. Nature of the test: Antiproliferative activity against human A549 cells assessed as inhibition of cell viability incubated for 48 hrs by MTT assay. The class given is functional, cell-based. The following applies: A549, 48 h. The method, boiled down: as §3
Test [9] relates to A549. As to the kind of experiment: Induction of cell cycle arrest in human A549 cells assessed as accumulation at G2/M phase at 30 uM incubated for 72 hrs by propidium iodide staining based flow cytometric analysis. The class given is functional. In short, it runs like this: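 A549 cells were treated at several concentrations for 48 or 72 h, then stained for DNA with propidium iodide. Cell-cycle phase percentages were read by flow cytometry. Values are means ± SEM of two independent experiments, each run in triplicate.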

Calls of active or inactive are those of the source. The calls are words filed in the database; no cut-off is given here.

Take `NC(=O)c1cccc(-c2ccc3sc(NC(=O)c4c(Cl)cccc4Cl)nc3c2)c1`: in test [1], the inhibition entry was “inactive”.
With `O=C(Nc1nc2cc(-c3cccc(CO)c3)ccc2s1)c1ccccc1Br`, the Activity in [1] was over 30%.
Still for that read-out and setting: for `O=C(Nc1nc2cc(-c3cccc(CO)c3)ccc2s1)c1c(Cl)cccc1Cl` the value was over 30%.
With `NC(=O)c1cccc(-c2ccc3sc(NC(=O)c4ccc(F)cc4C(F)(F)F)nc3c2)c1`, the IC50 – broadly, the concentration at which inhibition is half-maximal – in test [2] amounted to 1700 nM; in test [4], 19.2 µM; in [5], 98.3 µM; in test [8] it was 50.6 µM. The figures for the Activity in [3] and in test [6] were 7% and 6%, respectively. In addition, the inhibition result in [7] is “Dose-dependent effect”.
On to `O=C(Nc1nc2cc(-c3cccc(CO)c3)ccc2s1)c1ccc(F)cc1Cl`, for which the Activity in test [1] is over 30%.
With `O=C(Nc1nc2ccc(-c3cccc(CO)c3)cc2s1)c1ccccc1Br`, the IC50 in [2] was found to be 700 nM; in [4], 18.1 µM; in test [5], 97.5 µM; in [8], 57.5 µM. For the same compound, the Activity in test [3] is given as 18%; in [6] it was 5%. In test [9], the outcome was Active. Further, the inhibition entry in test [7] was “Dose-dependent effect”.
With `Cc1cc(C)c(C(=O)Nc2nc3cc(-c4cccc(CO)c4)ccc3s2)o1`, in test [1], the Activity was over 30%.
On to `O=C(Nc1nc2ccc(-c3cccc(CO)c3)cc2s1)c1ccc(F)cc1Cl`, for which the IC50 in [2] came out at 1400 nM; in test [4] it was 28.5 µM; in test [5], 98.2 µM; in test [8], 71.4 µM. Further, the result in test [3] and in [6] was inactive. The inhibition entry in test [7] was “Dose-dependent effect”.
For `Cc1cc(C)c(C(=O)Nc2nc3cc(-c4cccc(C(N)=O)c4)ccc3s2)o1`, the inhibition entry in test [1] is “inactive”.
For `O=C1OC(O)C(c2cc3ccccc3s2)=C1Br` (stereo unspecified), the IC50 in [4] was 9.1 µM; in test [5], 98.5 µM; in test [8], 12.5 µM.
Regarding `Cc1cc(C)c(C(=O)Nc2nc3ccc(-c4cccc(CO)c4)cc3s2)o1`, the IC50 turned out to be 2600 nM in test [2], 55.2 µM in test [4], 95 µM in test [5] and 63.2 µM in test [8]. Besides, the inhibition result in test [7] is “Dose-dependent effect”.
